Screening data (PubChem)
This is a sample that favours compounds with a hit; in the whole collection about 3.7% have one here.
KCNK3 block – human KCNK3 channel inhibitors, primary screen, CHO cells, FluxOR thallium flux, B-score; AID 602410, 2012; Potassium channel subfamily K member 3 (Homo sapiens), O14649; B-score at 10 µM; FluxOR fluorescence; active compounds read low; actives 0.84% (n = 340,000);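 active = B-score under library mean minus 4 SD, starting fluorescence ratio at most library mean plus 5 SD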;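 note: more negative B-score means stronger inhibition of thallium flux through KCNK3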
KCNK9 block – KCNK9 potassium channel inhibitors, primary screen, HEK293 cells, thallium flux | FluxOR thallium flux fluorescence; active compounds read low | B-score at 10 µM | actives 1.2% (n = 310,000) | AID 488922, 2010;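 active = ratio B-score over 3 SD below the library mean, with starting fluorescence within 5 SD of its mean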;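 note: negative B-score means less thallium flux so channel inhibition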
KCNQ1 inh – inhibitors of human KCNQ1 channel, primary screen, cell-based, thallium flux, high-throughput; B-score at 10 µM; CHO-K1 KCNQ1, FluxOR thallium flux fluorescence; active compounds read high; AID 2642, 2010; Potassium voltage-gated channel subfamily KQT member 1 (Homo sapiens), P51787; actives 1.3% (n = 310,000);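 active = compounds whose thallium flux B-score, printed positive for inhibition, exceeds three library SD while starting fluorescence stays within three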;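 note: channel opened by potassium depolarization with thallium stimulus after 20 min compound exposure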
Target sequence (P51787 whole entry, looked up): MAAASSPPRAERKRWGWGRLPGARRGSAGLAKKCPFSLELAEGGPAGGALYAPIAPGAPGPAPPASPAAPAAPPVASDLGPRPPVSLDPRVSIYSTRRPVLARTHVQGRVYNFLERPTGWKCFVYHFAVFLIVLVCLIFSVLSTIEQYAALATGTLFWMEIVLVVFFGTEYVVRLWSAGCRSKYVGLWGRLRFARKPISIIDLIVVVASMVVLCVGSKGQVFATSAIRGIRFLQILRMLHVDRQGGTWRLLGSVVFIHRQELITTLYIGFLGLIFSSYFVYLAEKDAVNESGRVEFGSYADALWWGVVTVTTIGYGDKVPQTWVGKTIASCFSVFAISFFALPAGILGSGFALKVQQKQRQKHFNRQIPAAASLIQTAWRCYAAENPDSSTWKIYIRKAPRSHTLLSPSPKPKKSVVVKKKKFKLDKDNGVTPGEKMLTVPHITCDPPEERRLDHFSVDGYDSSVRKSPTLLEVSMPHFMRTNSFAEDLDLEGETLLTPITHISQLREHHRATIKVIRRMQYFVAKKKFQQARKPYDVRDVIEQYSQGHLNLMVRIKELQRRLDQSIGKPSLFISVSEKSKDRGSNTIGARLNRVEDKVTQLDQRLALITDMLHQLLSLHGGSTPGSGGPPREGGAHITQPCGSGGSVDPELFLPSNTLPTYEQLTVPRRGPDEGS
Kir21 block – inhibitors of mouse Kir2.1 inward-rectifier potassium channel | Inward rectifier potassium channel 2 (Mus musculus), P35561 | actives 0.85% (n = 310,000) | B-score at 10 µM | HEK293-Kir2.1, FluxOR thallium flux fluorescence; active compounds read low | AID 1672, 2009;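 active = fluorescence ratio B-score at or below minus 3 SD of library scores, with starting-brightness B-score within 2 SD, cut at about -4.2 in these data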;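 note: channel flux triggered by added potassium and thallium sulfate stimulus; B-score of peak minus minimum fluorescence over baseline after thallium stimulus; more negative B-score means stronger Kir2.1 block with less thallium influx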
KCNQ1 pot – potentiators or activators of KCNQ1 channel, primary screen, cell-based, thallium flux, high-throughput; Potassium voltage-gated channel subfamily KQT member 1 (Homo sapiens), P51787; CHO-K1 KCNQ1, thallium flux FluxOR fluorescence; active compounds read high; B-score at 10 µM; actives 0.35% (n = 310,000);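 active = fluorescence ratio B-score, a plate-corrected score, at least three library SD, with initial intensity B-score within 5 SD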
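Test system: CHO-K1 cells stably expressing KCNQ1 / Medium: assay buffer / Also added: depolarizing K+/Tl+ stimulus, K2SO4 and Tl2SO4 each 12.5 mM in 5x stock / Incubation: 90 min dye loading and 20 min compound exposure, both at room temperature / Signal: thallium influx via FluxOR fluorescence, kinetic imaging / Evaluation: B score of baseline-normalized fluorescence ratio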
hERG protect – hERG rescue from dofetilide block, primary screen, cell-based, CHO-hERG, FluxOR thallium flux, dofetilide IC70 | Voltage-gated inwardly rectifying potassium channel KCNH2 (Homo sapiens), Q12809 | dofetilide IC70 present | activation (rescue from dofetilide block), less the hit threshold, % at 10 µM | actives 0.51% (n = 310,000);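 active = activation above the mean of controls blocked by dofetilide plus 5 SD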;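 note: thallium influx through hERG after potassium depolarization seen as dye fluorescence rise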
KCNQ1 block val – KCNQ1 potassium channel inhibitors, confirmation, cell-based, Tl flux, duplicate | shares compounds with KCNQ1 inh | KCNQ1 cell line, FluxOR thallium flux fluorescence | inhibition, % at 10 µM | actives 93% (n = 1,600);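 active = primary screen active, with duplicate mean exceeding buffer control mean plus 3 SD of buffer wells, cut at about 28% in these data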
CHO Tl flux – thallium flux effects in parental CHO cells, counter-screen for KCNQ1 inhibitor project, cell-based, Tl flux; parental CHO-K1, FluxOR thallium flux fluorescence ratio; active compounds read low; zero means no signal rise above baseline; actives 21% (n = 1,600); fluorescence ratio (Tl flux) at 10 µM; AID 588366, 2011; shares compounds with KCNQ1 inh;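 active = mean of duplicate thallium-flux fluorescence ratios in parental host cells more than 5 SD below the buffer control mean, cut at about 0.38 in these data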;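 note: ratio is peak minus minimum fluorescence divided by baseline fluorescence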
KCNQ1 APC inh – KCNQ1 channel inhibitors, confirmation, orthogonal assay, cell-based, automated electrophysiology | shares compounds with KCNQ1 inh | KCNQ1-CHO cells, automated patch clamp current | calls only at 10 µM | actives 20% (n = 490) | AID 624120, 2012;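 active = KCNQ1 current drop exceeding 3 SD of negative control wells, seen in both duplicate runs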;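 note: steady state current during a 2 s step from -80 to +40 mV; negative values mean current inhibition and positive values mean potentiation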
KCNQ2 spec – KCNQ2 channel inhibition, selectivity assay for KCNQ1 inhibitor project, cell-based | shares compounds with KCNQ1 inh | KCNQ2 cells, FluxOR thallium flux fluorescence | inhibition, % at 10 µM | actives 71% (n = 1,600);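 active = mean percent inhibition of the KCNQ2 thallium signal more than 5 SD above the buffer-only control wells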;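 note: KCNQ2 expressed in CHO cells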
KCNQ1 KCNE1 spec – KCNQ1/KCNE1 channel inhibition, selectivity assay for KCNQ1 inhibitor project, CHO-K1 cells, thallium flux, FluxOR. shares compounds with KCNQ1 inh. FluxOR thallium flux fluorescence. inhibition, % at 10 µM. actives 77% (n = 1,600). AID 652147, 2013;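 active = mean percent inhibition of duplicate wells above the buffer-only control mean plus 3 SD of those controls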
Large screens that a line does not name were inactive (follow-up assays come after a bar, where shown).

O=C(Nc1ccc(Cl)c(Cl)c1)Nc1ccccc1O	KCNQ1 inh 7 | KCNQ1 block val 72.5 | CHO Tl flux inactive | KCNQ2 spec inactive | KCNQ1 KCNE1 spec 66.5%
COc1ccc(/C=N/NC(=O)c2cccc(C(=O)N/N=C/c3ccc(OC)c(OC)c3)n2)cc1OC	none
CN(C)c1ccc(C(=O)/C=C/c2cccnc2)cc1	none
Cc1ccc(S(=O)(=O)N(CC(=O)N=Nc2c(O)[nH]c3ccccc23)c2cccc(C)c2)cc1	KCNQ1 inh 7 | KCNQ1 block val 76 | CHO Tl flux inactive | KCNQ2 spec 80% | KCNQ1 KCNE1 spec 130%
CCSc1nsc(NC(=O)Nc2cccc(F)c2)n1	KCNQ1 inh 8 | KCNQ1 block val 52.5 | CHO Tl flux inactive | KCNQ2 spec inactive | KCNQ1 KCNE1 spec inactive
CSc1nc(Cl)c(Cc2ccc(OCC(C)C)cc2)c(N2CCOCC2)n1	KCNQ1 inh 8 | KCNQ1 block val 110.5 | CHO Tl flux inactive | KCNQ1 APC inh inactive | KCNQ2 spec 103.0% | KCNQ1 KCNE1 spec 136.0%
O=C(COC(=O)Cc1c(F)cccc1Cl)NNC(=O)c1ccccc1	none (no result: KCNK9 block, KCNQ1 inh, Kir21 block, KCNQ1 pot, hERG protect)
CCN(C(=O)COC(=O)CSc1ccccc1)c1c(N)n(Cc2ccccc2)c(=O)[nH]c1=O	none
COc1ccc(NS(=O)(=O)c2cccs2)cc1S(=O)(=O)N1CCOCC1	none
COc1ccc(OC)c(C(=O)NC2CC(C)(C)Cc3c2cnn3-c2ccccc2)c1 (stereo not drawn)	none
FC(F)(F)c1cccc(CNC(=S)Nc2ccccc2)c1	KCNQ1 inh 8 | KCNQ1 block val 46.0 | CHO Tl flux inactive | KCNQ2 spec 82.0% | KCNQ1 KCNE1 spec inactive
CCOC(=O)c1c(C)n(C)c2cc(Br)c(O)c(O)c12	KCNQ1 inh 6 | KCNQ1 block val inactive | CHO Tl flux inactive | KCNQ2 spec 59.3% | KCNQ1 KCNE1 spec inactive
COc1ccc(C(=O)c2coc3ccc(O)c(CN4CCCC4)c23)cc1	none
Cc1cccc(NC(=O)c2cc3n(n2)C(C(F)(F)F)CC(c2ccc4c(c2)OCO4)N3)c1 (stereo not drawn)	KCNQ1 inh 8 | KCNQ1 block val 126.0 | CHO Tl flux inactive | KCNQ1 APC inh inactive | KCNQ2 spec 104.3% | KCNQ1 KCNE1 spec 94.5%
O=C(Nc1ccc2c(c1)OCO2)NC1CCN(Cc2ccccc2)CC1	none
CCOc1ccc(N=Cc2ccccc2O)cc1	none (no result: KCNK9 block, KCNQ1 inh, Kir21 block, KCNQ1 pot, hERG protect)
COCC(=O)N1CCC2CC1c1c(-c3ccc(C(F)(F)F)cc3)cccc12 (stereo not drawn)	none (no result: KCNK9 block, KCNQ1 inh, Kir21 block, KCNQ1 pot, hERG protect)
O=[N+]([O-])c1c(Nc2cccc(O)c2)cc(Cl)c2nonc12	KCNK9 block -7.97, KCNQ1 inh 24, Kir21 block -7.36 | KCNQ1 block val 165.5 | CHO Tl flux 0.286 | KCNQ2 spec 129.0% | KCNQ1 KCNE1 spec active
c1ccc2c(c1)ncn2CCCCOc1ccc2c(c1)CCC2	KCNQ1 inh 7 | KCNQ1 block val 118 | CHO Tl flux inactive | KCNQ1 APC inh inactive | KCNQ2 spec 91% | KCNQ1 KCNE1 spec 82%
CC(C)Oc1ccccc1C1(c2ccccc2)NC(=O)NC1=O (stereo not drawn)	none
CC(=O)c1ccc(Nc2nc(NCCO)nc(OC(C(F)(F)F)C(F)(F)F)n2)cc1	KCNQ1 inh 8 | KCNQ1 block val 85 | CHO Tl flux inactive | KCNQ2 spec inactive | KCNQ1 KCNE1 spec 114%
COc1ccc(OC)c(N=c2ssnc2Cl)c1	none
COc1ccc(OC)c(NC(=O)Nc2c(O)ccc3ccccc23)c1	KCNQ1 inh 12 | KCNQ1 block val inactive | CHO Tl flux inactive | KCNQ2 spec inactive | KCNQ1 KCNE1 spec 48.0%
Cc1ccc(C(=O)N2CCN(c3ccc(C(F)(F)F)cn3)CC2)o1	none (no result: KCNK9 block, KCNQ1 inh, Kir21 block, KCNQ1 pot, hERG protect)
Cc1csc2ncnc(N3CCN(S(=O)(=O)c4cccc(C(F)(F)F)c4)CC3)c12	KCNQ1 inh 19 | KCNQ1 block val 134 | CHO Tl flux inactive | KCNQ1 APC inh inactive | KCNQ2 spec 113% | KCNQ1 KCNE1 spec 130%
Cc1ccc(-c2cc(-c3ccccc3)c(C#N)c(N)n2)o1	KCNQ1 inh 6 | KCNQ1 block val 34 | CHO Tl flux inactive | KCNQ2 spec inactive | KCNQ1 KCNE1 spec 48%
CC(=O)Nc1cccc(NC(=O)c2cccc(S(=O)(=O)N3CCN(Cc4ccccc4)CC3)c2)c1	none
COc1ccc(N(CC(=O)Nc2ccccc2OC)S(=O)(=O)c2ccccc2)cc1Cl	KCNQ1 inh 7 | KCNQ1 block val 74 | CHO Tl flux inactive | KCNQ2 spec 92% | KCNQ1 KCNE1 spec 102%
Cn1c(SCC(=O)Nc2ccc3c(c2)OCCO3)nnc1C1CC1	none
Cc1ccc(/C=c2\sc3n(c2=O)CN(c2ccc(Br)cc2)CN=3)o1	none
Fc1ccc2[nH]c3c(NCc4ccccc4)ncnc3c2c1	KCNQ1 inh 7 | KCNQ1 block val 150 | CHO Tl flux inactive | KCNQ1 APC inh inactive | KCNQ2 spec 73% | KCNQ1 KCNE1 spec 76%
